Results on three compounds are retold here after ChEMBL document CHEMBL1123901, “Inhibition of delayed hypersensitivity reactions by cinnamyl 1-thioglycosides” (J Med Chem, 1987).

As a reminder, the IC50 is the point on the concentration scale where inhibition reaches its midpoint. A lower IC50 goes with greater potency in that assay.

Format in all cases: functional
Assay [1] deals with Mus musculus. The experiment in a line: Percent reduction in mice after oral administration 2.5 mg/kg. The method, boiled down: (§1)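 DTH in A/J female mice (20-23 g): cyclophosphamide 200 mg/kg sc, then iv sensitization with 10^8 washed SRBC 3 days later. On day 6 after sensitization, one hind footpad challenged with 10^8 SRBC in 20 μL, the other given saline. Dosing ip or po to overnight-fasted mice 20 min before challenge. Swelling read at 24 and 48 h as antigen minus saline footpad (mm × 10), by constant-pressure caliper.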

The test system of assay [2] is Mus musculus. In words: Compound was administered orally to mice before increase in foot-pad thickness at a dose of 2.5 mg/kg. The note with it: route oral. The method, boiled down: as §1
For assay [3], the species on record is Cavia porcellus. In words: Effect on guinea pig T cell proliferation was tested by measuring the incorporation of [3H]thymidine uptake at the concentration of 250 uM. In short, it runs like this: (§2)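 Strain 2 female guinea pigs were immunized with 100 μg OVA in CFA split over the footpads. At day 14 they received mineral oil ip, and the exudate was collected 4 days later. T cells were enriched on nylon wool. 2×10^5 cells per well were cultured with 10% irradiated (2100 rads) exudate cells, OVA (10 μg/mL) and compound, for 72 h at 37 °C in 5% CO2. [3H]thymidine (1 μCi) was added 18-24 h before harvest. Triplicate wells; mean Δcpm ± SD.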

For assay [4], the species on record is Cavia porcellus. The experiment in a line: Inhibitory activity against [3H]thymidine uptake by cinnamyl 1-thioglycosides in guinea pig T cell proliferation. The note with it: Cavia porcellus, T-cell, 72 h. The method, boiled down: as §2
The species entered for assay [5] is Cavia porcellus. In words: Effect on guinea pig T cell proliferation was tested by measuring the incorporation of [3H]thymidine uptake at the concentration of 10 uM. In short, it runs like this: as §2
The species named for assay [6] is Cavia porcellus. The experiment in a line: Effect on guinea pig T cell proliferation was tested by measuring the incorporation of [3H]thymidine uptake at the concentration of 1000 uM. In short, it runs like this:
as §2

The species named for assay [7] is Cavia porcellus. The experiment in a line: Effect on guinea pig T cell proliferation was tested by measuring the incorporation of [3H]-thymidine uptake at the concentration of 0 uM. In short, it runs like this: as §2
Assay [8] is filed under the species Cavia porcellus. In words: Effect on guinea pig T cell proliferation was tested by measuring the incorporation of [3H]thymidine uptake at the concentration of 750 uM. In short, it runs like this:
as §2

The species named for assay [9] is Cavia porcellus. In words: Effect on guinea pig T cell proliferation was ested by measuring the incorporation of (+/)-[3H]thymidine uptake at the concentration of 100 uM. The method, boiled down: as §2
For assay [10], the species on record is Cavia porcellus. The experiment in a line: Effect on guinea pig T cell proliferation was tested by measuring the incorporation of [3H]thymidine uptake at the concentration of 500 uM. The method, boiled down: as §2
The species entered for assay [11] is Cavia porcellus. In words: [3H]thymidine uptake was determined by liquid scintillation spectroscopy in compound 2 treated Macrophages pretreated with 500 uM 2 at 37 degree C for 18 h. In short, it runs like this: (§3)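 Guinea pig PELs and irradiated (2100 rads) exudate macrophages were each preincubated with compound (1 mM or 500 μM, depending on agent) for 18 h at 37 °C, then washed. Macrophages were pulsed with OVA 100 μg/mL for 1 h at 37 °C and washed. Cells were viability-adjusted by trypan blue and mixed, with or without OVA 10 μg/mL. Culture ran 72 h at 37 °C with [3H]thymidine read by scintillation, as mean Δcpm × 10^-3.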

The species named for assay [12] is Cavia porcellus. In words: [3H]thymidine uptake was determined by liquid scintillation spectroscopy in 3 treated Macrophages plus OVA (10 ug/mL). The method, boiled down:
as §3

In assay [13] the test system is Mus musculus. In words: Percent reduction in mice after oral administration of 30 mg/kg. In short, it runs like this:
as §1

The species entered for assay [14] is Cavia porcellus. The experiment in a line: [3H]thymidine uptake was determined by liquid scintillation spectroscopy in Macrophages pretreated with 500 uM 2 at 37 degree C for 18 h. In short, it runs like this:
as §3

The species entered for assay [15] is Cavia porcellus. In words: [3H]thymidine uptake was determined by liquid scintillation spectroscopy in compound 2 pretreated OVA pulsed Macrophages plus OVA (10 ug/mL). The method, boiled down:
as §3

For assay [16], the system named is Mus musculus. The experiment in a line: Compound was administered orally to mice before increase in foot-pad thickness at a dose of 10 mg/kg. The note with it: route oral. In short, it runs like this:
as §1

For assay [17], the species on record is Cavia porcellus. The experiment in a line: Inhibitory activity against [3H]thymidine uptake by cinnamyl 1-thioglycosides using guinea pig T cell proliferation assay.
The subject of assay [18] is Mus musculus. The experiment in a line: Percent reduction in mice after intraperitoneal administration 3 mg/kg. The method, boiled down: as §1
The species entered for assay [19] is Cavia porcellus. The experiment in a line: [3H]-Thymidine uptake was determined by liquid scintillation spectroscopy in compound 2 pretreated Macrophages plus OVA (ug/mL) pretreated with 500 uM 2 at 37 degree C for 18 h. In short, it runs like this:
as §3

In assay [20] the test system is Mus musculus. The experiment in a line: Compound was administered intraperitoneally to mice before increase in foot-pad thickness at a dose of 10 mg/kg. Particulars: route intraperitoneal. In short, it runs like this: as §1
For assay [21], the system named is Mus musculus. The experiment in a line: Percent reduction in mice after intraperitoneal administration of 30 mg/kg. The method, boiled down:
as §1

The subject of assay [22] is Mus musculus. The experiment in a line: Percent reduction in mice after intraperitoneal administration 10 mg/kg. In short, it runs like this:
as §1

The species entered for assay [23] is Cavia porcellus. The experiment in a line: [3H]-Thymidine uptake was determined by liquid scintillation spectroscopy in OVA pulsed compound 2 pretreated Macrophages pretreated with 500 uM 2 at 37 degree C for 18 h. In short, it runs like this:
as §3

The subject of assay [24] is Mus musculus. The experiment in a line: Compound was administered orally to mice before increase in foot-pad thickness at a dose of 30 mg/kg. Particulars: route oral. In short, it runs like this: as §1
The subject of assay [25] is Mus musculus. In words: Percent reduction in mice after oral administration 10 mg/kg. In short, it runs like this:
as §1

Assay [26] is filed under the species Cavia porcellus. The experiment in a line: [3H]thymidine uptake was determined by liquid scintillation spectroscopy in compound 2 treated Macrophages. The method, boiled down: as §3
Assay [27] relates to Mus musculus. The experiment in a line: Compound was administered intraperitoneally to mice before increase in foot-pad thickness at a dose of 30 mg/kg. Particulars: route intraperitoneal. In short, it runs like this:
as §1

For assay [28], the species on record is Cavia porcellus. The experiment in a line: [3H]thymidine uptake was determined by liquid scintillation spectroscopy in 2 pretreated OVA pulsed Macrophages plus OVA (10 ug/mL) pretreated with 500 uM 2 at 37 degree C for 18 h. In short, it runs like this:
as §3

Assay [29] is filed under the species Cavia porcellus. In words: [3H]thymidine uptake was determined by liquid scintillation spectroscopy in ovalbumin pulsed Macrophages. In short, it runs like this: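 Pretreatment protocol. Strain 2 female guinea pigs immunized with OVA in CFA (100 μg OVA; 0.1 mL/foot); mineral oil given ip at day 14, peritoneal exudate collected 4 days later. Nylon-wool-enriched T cells (PELs) and irradiated (2100 rads) exudate macrophages each incubated with sugar derivative 18 h at 37 °C, then washed. Macrophages pulsed with OVA 100 μg/mL for 1 h at 37 °C and washed. Viability adjusted by trypan blue; populations mixed and cultured 72 h at 37 °C. [3H]thymidine (1 μCi) added 18-24 h before harvest; read by liquid scintillation as mean Δcpm ×10^-3.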

Assay [30] is filed under the species Cavia porcellus. The experiment in a line: [3H]thymidine uptake was determined by liquid scintillation spectroscopy in Macrophages. In short, it runs like this:
as §3

The species named for assay [31] is Cavia porcellus. In words: [3H]thymidine uptake was determined by liquid scintillation spectroscopy in OVA pulsed Macrophages pretreated with 500 uM 2 at 37 degree C for 18 h. In short, it runs like this:
as §3

Assay [32] concerns Mus musculus. The experiment in a line: Percent reduction in mice after oral administration 3 mg/kg. The method, boiled down: as §1
The species named for assay [33] is Cavia porcellus. The experiment in a line: Effect on guinea pig T cell proliferation was tested by measuring the incorporation of [3H]-thymidine uptake at the concentration of 100 uM. In short, it runs like this:
as §2

In assay [34] the test system is Mus musculus. The experiment in a line: Compound was administered orally to mice before increase in foot-pad thickness at a dose of 3 mg/kg. Particulars: route oral. In short, it runs like this: as §1
In assay [35] the test system is Mus musculus. The experiment in a line: Compound was administered intraperitoneally to mice before increase in foot-pad thickness at a dose of 3 mg/kg. Particulars: route intraperitoneal. In short, it runs like this:
as §1

The species named for assay [36] is Cavia porcellus. The experiment in a line: [3H]-Thymidine uptake was determined by liquid scintillation spectroscopy in ovalbumin (OVA) pulsed compound 2 treated Macrophages. In short, it runs like this:
as §3

In turn, `C[C@@H]1C[C@H]2[C@@H]3CCC4=CC(=O)C=C[C@]4(C)[C@@]3(F)[C@@H](O)C[C@]2(C)[C@@]1(O)C(=O)CO` [DEXAMETHASONE] gave a Reduction with Mus musculus [1] of 68%. In the assay on Mus musculus [2], this compound returned an Activity of 0.3 mm x10.
Take `[N-]=[N+]=NCC1OC(SC/C=C/c2ccccc2)C(O)C(O)C1O` (configuration not stated): the Activity was 14.3 Δcpm x10e-3 in the assay filed under Cavia porcellus [3]; 21 Δcpm x10e-3 in the assay listed under Cavia porcellus [5]; 0.06 Δcpm x10e-3 in the assay filed under Cavia porcellus [6]; 33.5 Δcpm x10e-3 in the assay filed under Cavia porcellus [7]; 0 Δcpm x 10^-3 in the assay filed under Cavia porcellus [8]; 21.1 Δcpm x10e-3 in the assay listed under Cavia porcellus [9]. The Activity in the assay filed under Cavia porcellus [10] was 2.26 Δcpm x10e-3. In the assay listed under Cavia porcellus [4], this compound had a 50% inhibitory concentration (IC50) of 240 µM.
Regarding `OCC1OC(SC/C=C/c2ccccc2)C(O)C(O)C1O` (stereo in doubt; 2), the “Delta cpm x10e-3” value in the assay filed under Cavia porcellus [11] is recorded as 1.07; in the assay filed under Cavia porcellus [12], 14.5; in the assay filed under Cavia porcellus [14] it was 1.16; in the assay listed under Cavia porcellus [15] it was 18.94; in the assay listed under Cavia porcellus [19], 8.7; in the assay listed under Cavia porcellus [23], 14.2. The “Delta cpm x10e-3” value in the assay listed under Cavia porcellus [26] amounted to 1.89; in the assay listed under Cavia porcellus [28], 12.06; in the assay listed under Cavia porcellus [29] it was 41.36; in the assay listed under Cavia porcellus [30] it was 1.31; in the assay listed under Cavia porcellus [31] it was 30.35; in the assay filed under Cavia porcellus [36] it was 27.8. In addition, the Activity in the assay listed under Cavia porcellus [3] was 17.6 Δcpm x10e-3; in the assay filed under Cavia porcellus [5] it was 95.9 Δcpm x10e-3; in the assay listed under Cavia porcellus [6] it was 0.18 Δcpm x10e-3; in the assay with Mus musculus [16], 0.82 mm x10; in the assay with Mus musculus [20], 2.46 mm x10; in the assay listed under Cavia porcellus [7], 82.4 Δcpm x10e-3. Further, the Activity is 0.82 mm x10 in the assay on Mus musculus [24]; 2.07 mm x10 with Mus musculus [27]; 0 Δcpm x 10^-3 in the assay filed under Cavia porcellus [8]; 0.04 Δcpm x10e-3 in the assay listed under Cavia porcellus [10]; 63.6 Δcpm x10e-3 in the assay filed under Cavia porcellus [33]; 0.85 mm x10 with Mus musculus [34]. For the same compound, the Activity with Mus musculus [35] came out at 7.3 mm x10. Also, the Reduction is 30% in the assay on Mus musculus [13]; 0% with Mus musculus [18]; 63% in the assay with Mus musculus [21]; 56% in the assay with Mus musculus [22]; 30% in the assay with Mus musculus [25]; 27% in the assay on Mus musculus [32]. For the same compound, the IC50 in the assay filed under Cavia porcellus [17] was 198 µM.
